This note sets out measurements from ChEMBL document CHEMBL1156469 (2007).

In test [1] the target is Proto-oncogene tyrosine-protein kinase Src (Mus musculus) (UniProt P05480). The experiment in a line: Reversal of increase in Src kinase phosphorylation in mouse MC3T3-E1 cells transfected with dominant-negative mutant Src expression vector at 1 uM. The format is cell-based. The method in brief: (§1)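 Src phosphorylation, ERα nuclear translocation and BMP-2 protein analysed by Western blot with ECL detection. Three independent experiments.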

Test [2] is described as follows: Reversal of induction in BMP2 expression in mouse MC3T3-E1 cells at 1 uM by Western blot in presence of PP2. The format is functional, cell-based. In outline: as §1
For orientation: In western blotting, separated proteins are transferred to a membrane and probed.

Test [3] relates to Osteoblast. Put plainly: Effect on procollagen 14alpha 1 gene expression in rat primary osteoblast cells assessed as expression ratio of treated to untreated control by microarray analysis. The class given is functional. In outline: (§2)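 Resveratrol-treated and vehicle-treated primary osteoblasts were profiled on a mouse osteogenesis-focused cDNA array (GEArray Q series) built to track gene expression during osteogenic differentiation. Each gene's signal in treated cells was expressed as a ratio to untreated control.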

The test system of test [4] is Osteoblast. The experiment in a line: Effect on growth differentiation factor 10 gene expression in rat primary osteoblast cells assessed as expression ratio of treated to untreated control by microarray analysis. The format is functional. The method in brief: as §2
For test [5], the system named is Osteoblast. The experiment in a line: Increase in BMP2 levels in rat primary osteoblast cells at 1 uM by Western blot. The class given is functional, cell-based. As to conditions: TDE = time-dependent effect. In outline:
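Osteoblasts treated with 1 μm for the indicated times; lysates resolved by SDS-PAGE, transferred to nitrocellulose, probed with anti-BMP-2, ECL detection.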

In test [6] the target is Forkhead box protein O3 (Homo sapiens) (UniProt O43524). The experiment in a line: Induction of FOXO3a activity in human MDA-MB-231 cells. The format is cell-based.
Test [7] has the same target. Put plainly: Inhibition of IGF-induced FOXO3a phosphorylation at Thr32 residue in human MDA-MB-231 cells by Western blot. The format is cell-based. In outline: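 MDA-MB-231 breast cancer cells, control or resveratrol-treated, then exposed or not to IGF. Lysates resolved by SDS-PAGE, transferred to nitrocellulose, probed with specific primary and secondary antibodies, and detected by ECL. Membranes stripped and reprobed where indicated.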

Another test concerns MC3T3-E1. Put plainly: Inhibition of antiapoptotic activity in mouse MC3T3-E1 cells at 1 uM after 48 hrs in presence of noggin. The format is functional, cell-based.
The test system of test [8] is Osteoblast. The experiment in a line: Effect on procollagen 4 alpha 4 gene expression in rat primary osteoblast cells assessed as expression ratio of treated to untreated control by microarray analysis. The format is functional. In outline:
as §2

In test [9] the test system is Osteoblast. Put plainly: Effect on procollagen 4 alpha 2 gene expression in rat primary osteoblast cells assessed as expression ratio of treated to untreated control by microarray analysis. The class given is functional. In outline: as §2
The subject of another test is MCF7. Put plainly: Reduction in anchorage-independent colony formation of human MCF7 cells at 1 uM by soft agar colony forming assay. The format is functional, cell-based. In outline:
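Seeded in 0.35% noble agar in DMEM/10% FBS over a 0.7% agar bed. Colonies of at least 50 μm counted after 3 weeks under a dissecting microscope, six replicates per treatment. Three separate experiments.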

Test [10] concerns Osteoblast. Put plainly: Effect on epidermal growth factor gene expression in rat primary osteoblast cells assessed as expression ratio of treated to untreated control by microarray analysis. The class given is functional.

The source made the active and inactive calls. The calls are words filed in the database; no cut-off is given here.

Sequence of Forkhead box protein O3 (Homo sapiens) (O43524 whole entry): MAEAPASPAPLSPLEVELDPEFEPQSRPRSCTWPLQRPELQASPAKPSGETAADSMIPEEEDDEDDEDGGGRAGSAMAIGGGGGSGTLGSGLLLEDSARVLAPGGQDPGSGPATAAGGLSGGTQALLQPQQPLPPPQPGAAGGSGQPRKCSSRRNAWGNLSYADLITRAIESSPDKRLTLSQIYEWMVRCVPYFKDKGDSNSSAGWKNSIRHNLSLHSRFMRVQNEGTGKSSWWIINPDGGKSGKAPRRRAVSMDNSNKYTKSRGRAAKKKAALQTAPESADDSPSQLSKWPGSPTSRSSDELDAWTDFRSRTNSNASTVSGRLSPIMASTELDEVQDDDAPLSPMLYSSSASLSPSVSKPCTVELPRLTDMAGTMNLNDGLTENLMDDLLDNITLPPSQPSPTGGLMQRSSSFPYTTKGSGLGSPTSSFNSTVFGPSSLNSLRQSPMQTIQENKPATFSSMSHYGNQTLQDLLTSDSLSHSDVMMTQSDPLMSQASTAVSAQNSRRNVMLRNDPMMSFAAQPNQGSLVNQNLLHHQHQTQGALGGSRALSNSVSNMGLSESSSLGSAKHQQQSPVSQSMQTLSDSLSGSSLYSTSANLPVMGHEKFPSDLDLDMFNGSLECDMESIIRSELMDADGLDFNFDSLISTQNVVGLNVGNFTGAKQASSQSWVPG
Sequence of Proto-oncogene tyrosine-protein kinase Src (Mus musculus) (P05480 2-535 limits assumed): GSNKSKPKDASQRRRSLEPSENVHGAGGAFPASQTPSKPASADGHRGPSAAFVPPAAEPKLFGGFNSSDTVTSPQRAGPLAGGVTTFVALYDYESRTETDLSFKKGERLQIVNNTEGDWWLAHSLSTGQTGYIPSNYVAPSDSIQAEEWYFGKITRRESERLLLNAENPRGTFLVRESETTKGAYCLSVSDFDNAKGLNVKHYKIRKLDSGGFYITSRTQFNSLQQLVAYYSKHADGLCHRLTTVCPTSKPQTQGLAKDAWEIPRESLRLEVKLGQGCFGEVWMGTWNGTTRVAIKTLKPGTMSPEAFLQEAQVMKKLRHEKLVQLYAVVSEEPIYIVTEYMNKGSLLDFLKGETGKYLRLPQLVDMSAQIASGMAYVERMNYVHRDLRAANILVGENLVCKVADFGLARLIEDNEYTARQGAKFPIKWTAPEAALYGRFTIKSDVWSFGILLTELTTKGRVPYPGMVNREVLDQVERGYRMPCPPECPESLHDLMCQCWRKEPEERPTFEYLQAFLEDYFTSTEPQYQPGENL

Take `Oc1ccc(/C=C/c2cc(O)cc(O)c2)cc1` [RESVERATROL]: the outcome (in test [1]; in test [2]; in [6]; in [7]; in the test with MC3T3-E1; in the test with MCF7) was Active. For the same compound, the Ratio with Osteoblast [3] amounted to 3.76; with Osteoblast [4], 0.93; in the test on Osteoblast [8] it was 4.98; in the test with Osteoblast [9], 4.48; with Osteoblast [10], 0.55. In addition, the Activity entry in the test on Osteoblast [5] was “tde”.
